Experimental data: ChEMBL document CHEMBL1124553, “Brain-specific chemical delivery systems for beta-lactam antibiotics. In vitro and in vivo studies of some dihydropyridine and dihydroisoquinoline derivatives of benzylpenicillin in rats” (J Med Chem, 1989)

Experiments:
[1] = Half-life for disappearance of compound from rabbit 10% brain homogenate; format: ADME, Oryctolagus cuniculus
How it was run: (§1)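 Freshly collected whole blood, or 10% w/v brain homogenate in pH 7.4 phosphate buffer (ionic strength 0.15), was prewarmed to 37 °C. Compound was spiked from an 8 mM DMSO stock to 40 µM final. Timed samples were quenched in 8% DMSO/acetonitrile, centrifuged, filtered and analyzed by reversed-phase C8 HPLC with UV detection. K came from linear regression of log peak height versus time, with t1/2 derived from it. Values are mean ± SE of three determinations in different animal samples.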

[2] = Half-life for disappearance of compound from rat 10% brain homogenate; format: ADME; how it was run: as §1
[3] = species: Oryctolagus cuniculus; assay: Pseudo first-order rate constant (K) for disappearance of compound from rabbit 10% brain homogenate; format: ADME
How it was run: (§2)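 Freshly collected whole blood (rat trunk blood; rabbit) or 10% w/v brain homogenate made in pH 7.4 phosphate buffer (μ = 0.15), prewarmed to 37 °C. Compound added from 8 mM DMSO stock to a final 40 μM. Timed 0.3 mL samples were quenched in 8% DMSO/acetonitrile, centrifuged, filtered and analysed by reversed-phase C8 HPLC-UV. K came from linear regression of log peak height versus time; n=3 animal samples.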

[4] = species: Rattus norvegicus; assay: Pseudo first-order rate constant (K) for disappearance of compound from rat 10% brain homogenate; format: ADME; how it was run: as §2
[5] = Half-life for disappearance of compound from dog whole blood; format: ADME, organism-based, Canis lupus familiaris; how it was run: as §1
[6] = Half-life for disappearance of compound from human whole blood; format: ADME, organism-based; how it was run: as §1
[7] = Half-life for disappearance of compound from rabbit whole blood; format: ADME, organism-based, Oryctolagus cuniculus; how it was run: as §1
[8] = Half-life for disappearance of compound from rat whole blood; format: ADME, organism-based; how it was run: as §1
[9] = species: Canis familiaris; assay: Pseudo first-order rate constant (K) for disappearance of compound from dog whole blood; format: ADME, organism-based, Canis lupus familiaris; how it was run: as §1
[10] = species: Homo sapiens; assay: Pseudo first-order rate constant (K) for disappearance of compound from human whole blood; format: ADME, organism-based; how it was run: as §1
[11] = species: Oryctolagus cuniculus; assay: Pseudo first-order rate constant (K) for disappearance of compound from rabbit whole blood; format: ADME, organism-based; how it was run: as §2
[12] = Pseudo first-order rate constant (K) for disappearance of compound from rat whole blood; format: ADME, tissue-based; how it was run: as §2

Question: Which half-life [1] does the source give for `C[n+]1cccc(C(=O)OCOC(=O)C2N3C(=O)C(NC(=O)Cc4ccccc4)C3SC2(C)C)c1.[I-]` (stereo unspecified) here?
Answer: 0.5 min

Question: And the half-life [2]?
Answer: 0.6 min

Question: What about the K [3] of the same compound?
Answer: 1.366 min⁻¹

Question: And the K [4]?
Answer: 0.949 min⁻¹

Question: With `C[n+]1cccc(C(=O)NCCOC(=O)C2N3C(=O)C(NC(=O)Cc4ccccc4)C3SC2(C)C)c1.[I-]` (stereo unspecified) as the compound, how does the half-life [5] read?
Answer: 14.5 min

Question: What about the half-life [6] of the same compound?
Answer: 9.1 min

Question: And the half-life [1]?
Answer: 23.4 min

Question: What about the half-life [7] of the same compound?
Answer: 3 min

Question: And the half-life [2]?
Answer: 92.1 min

Question: What about the half-life [8] of the same compound?
Answer: 1.9 min

Question: What about the K [9] of the same compound?
Answer: 0.048 min⁻¹

Question: What about the K [10] of the same compound?
Answer: 0.078 min⁻¹

Question: And the K [3]?
Answer: 0.03 min⁻¹

Question: And the K [11]?
Answer: 0.23 min⁻¹

Question: What about the K [4] of the same compound?
Answer: 0.008 min⁻¹

Question: And the K [12]?
Answer: 0.362 min⁻¹
